ChEMBL document CHEMBL1124373, “Specific inhibition of benzodiazepine receptor binding by some N-(indol-3-ylglyoxylyl)amino acid derivatives: stereoselective interactions” (J Med Chem, 1989)

Tests used:
[1] = molecular target: GABA-A receptor; anion channel; experiment: Inhibitory concentration against [3H]flunitrazepam binding to benzodiazepine receptor from bovine cerebral cortex; assay type: tissue-based
Procedure, shortened: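 Membranes from bovine cerebral cortex were homogenized in 0.32 M sucrose with protease inhibitors, osmotically shocked, and suspended in 50 mM Tris-HCl pH 7.4. Membrane (0.5 mg protein) was incubated with 0.9 nM [3H]flunitrazepam at 0 °C for 90 min, then filtered and counted. Nonspecific binding was defined with 10 µM diazepam. IC50 came from log-probit analysis of six to eight concentrations in triplicate; values are means ± SEM of four determinations.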

[2] = molecular target: T1, GABA-A receptor; anion channel (Bos taurus) (UniProt P10063+P08220+P20237+P08219+P10064+P22300); experiment: Percentage inhibition of [3H]flunitrazepam binding to benzodiazepine receptor from bovine cerebral cortex at a concentration of 250 uM; assay type: tissue-based
[3] = molecular target: T1, GABA-A receptor; anion channel (Bos taurus); experiment: Relative binding to GABA-A benzodiazepine receptor in the presence and absence of GABA (GABA shift); assay type: protein-complex assay
Procedure, shortened: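 Exhaustively washed bovine cortical membranes were used. Binding inhibition used 0.9 nM [3H]flunitrazepam at 0 °C for 90 min in 50 mM Tris-HCl pH 7.4. IC50 was determined by log-probit analysis without and with 10 µM GABA. Ratio = IC50 without GABA / IC50 with GABA.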

Mus musculus [4] = experiment: Dose required to induce convulsions in mice treated with subcutaneous PTZ (40 mg/kg); assay type: functional; settings: sc
Procedure, shortened: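 Groups of 10 mice received graded ip doses (0.1 mL) suspended in 1% carboxymethylcellulose, or vehicle alone. A subconvulsant PTZ dose of 40 mg/kg followed 30 min later. ED50 is the dose inducing convulsions in 50% of mice.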

Mus musculus [5] = experiment: Antagonism of Diazepam anticonvulsant effect in mice treated with 60 mg/kg PTZ; assay type: functional

Structure (SMILES) | IC50 [1] | further results
O=C(N[C@H](Cc1ccccc1)C(=O)O)C(=O)c1c[nH]c2ccc(Cl)cc12 | 48 µM | –
CC(NC(=O)C(=O)c1c[nH]c2ccccc12)C(=O)O (configuration not stated) | 105 µM | –
CCOC(=O)C(Cc1ccccc1)NC(=O)C(=O)c1c[nH]c2ccc(Br)cc12 (configuration not stated) | 180 µM | –
CCOC(=O)[C@@H](Cc1ccccc1)NC(=O)C(=O)c1c[nH]c2ccc(Cl)cc12 | 45 µM | –
C[C@@H](NC(=O)C(=O)c1c[nH]c2ccc([N+](=O)[O-])cc12)C(=O)O | 19 µM | –
C[C@H](NC(=O)C(=O)c1c[nH]c2ccc(Cl)cc12)C(=O)O | 5.01 µM | –
CCOC(=O)[C@@H](C)NC(=O)C(=O)c1c[nH]c2ccc(OC)cc12 | 110 µM | –
O=C(N[C@@H](Cc1ccccc1)C(=O)O)C(=O)c1c[nH]c2ccc(Cl)cc12 | 12 µM | –
CCOC(=O)[C@@H](Cc1ccccc1)NC(=O)C(=O)c1c[nH]c2ccccc12 | – | inhibition [2]: 55%
CCOC(=O)[C@@H](C)NC(=O)C(=O)c1c[nH]c2ccc(Br)cc12 | 52 µM | Ratio [3]: 0.85
CCOC(=O)[C@@H](C)NC(=O)C(=O)c1c[nH]c2ccc(Cl)cc12 | 25 µM | Ratio [3]: 0.92
CCOC(=O)[C@H](Cc1ccccc1)NC(=O)C(=O)c1c[nH]c2ccccc12 | – | inhibition [2]: 69%
CCOC(=O)[C@H](Cc1ccccc1)NC(=O)C(=O)c1c[nH]c2ccc(Cl)cc12 | 30 µM | –
CCOC(=O)[C@@H](C)NC(=O)C(=O)c1c[nH]c2ccc([N+](=O)[O-])cc12 | 3 µM | Ratio [3]: 0.79
C[C@H](NC(=O)C(=O)c1c[nH]c2ccc([N+](=O)[O-])cc12)C(=O)O | 3 µM | –
O=C(N[C@@H](Cc1ccccc1)C(=O)O)C(=O)c1c[nH]c2ccccc12 | – | inhibition [2]: 47%
CCOC(=O)[C@H](Cc1ccccc1)NC(=O)C(=O)c1c[nH]c2ccc([N+](=O)[O-])cc12 | 0.1 µM | –
CCOC(=O)[C@H](C)NC(=O)C(=O)c1c[nH]c2ccc(Cl)cc12 | 0.15 µM | Ratio [3]: 0.9
COc1ccc2[nH]cc(C(=O)C(=O)N[C@@H](C)C(=O)O)c2c1 | 22 µM | –
CCOC(=O)[C@@H](Cc1ccccc1)NC(=O)C(=O)c1c[nH]c2ccc(OC)cc12 | – | inhibition [2]: 30%
CCOC(=O)[C@H](Cc1ccccc1)NC(=O)C(=O)c1c[nH]c2ccc(Br)cc12 | 55 µM | –
O=C(N[C@@H](Cc1ccccc1)C(=O)O)C(=O)c1c[nH]c2ccc(Br)cc12 | 60 µM | –
C[C@H](NC(=O)C(=O)c1c[nH]c2ccccc12)C(=O)O | 48 µM | –

Structure (SMILES) | IC50 [1] | further results
CCOC(=O)[C@@H](Cc1ccccc1)NC(=O)C(=O)c1c[nH]c2ccc([N+](=O)[O-])cc12 | 2.8 µM | –
COc1ccc2[nH]cc(C(=O)C(=O)N[C@H](C)C(=O)O)c2c1 | 170 µM | –
O=C(NC(Cc1ccccc1)C(=O)O)C(=O)c1c[nH]c2ccc(Br)cc12 (configuration not stated) | 158 µM | –
O=C(N[C@@H](Cc1ccccc1)C(=O)O)C(=O)c1c[nH]c2ccc([N+](=O)[O-])cc12 | 4 µM | –
CCOC(=O)[C@H](Cc1ccccc1)NC(=O)C(=O)c1c[nH]c2ccc(OC)cc12 | – | inhibition [2]: 77%
CCOC(=O)[C@H](C)NC(=O)C(=O)c1c[nH]c2ccc([N+](=O)[O-])cc12 | 0.07 µM | Ratio [3]: 0.67; ED50 (Mus musculus [4]): 150 mg/kg; ED50 (Mus musculus [5]): 100 mg/kg
CCOC(=O)[C@H](C)NC(=O)C(=O)c1c[nH]c2ccc(OC)cc12 | 0.9 µM | –
C[C@@H](NC(=O)C(=O)c1c[nH]c2ccccc12)C(=O)O | 304 µM | inhibition [2]: 32%
O=C(N[C@H](Cc1ccccc1)C(=O)O)C(=O)c1c[nH]c2ccc(Br)cc12 | 245 µM | inhibition [2]: 51%
CCOC(=O)[C@H](C)NC(=O)C(=O)c1c[nH]c2ccccc12 | 7.5 µM | –
C[C@@H](NC(=O)C(=O)c1c[nH]c2ccc(Cl)cc12)C(=O)O | 46 µM | –
O=C(N[C@H](Cc1ccccc1)C(=O)O)C(=O)c1c[nH]c2ccccc12 | – | inhibition [2]: 32%
CCOC(=O)[C@H](C)NC(=O)C(=O)c1c[nH]c2ccc(Br)cc12 | 0.18 µM | Ratio [3]: 0.78; ED50 (Mus musculus [4]): 40 mg/kg; ED50 (Mus musculus [5]): 50 mg/kg
COc1ccc2[nH]cc(C(=O)C(=O)N[C@H](Cc3ccccc3)C(=O)O)c2c1 | – | inhibition [2]: 18%
COc1ccc2[nH]cc(C(=O)C(=O)N[C@@H](Cc3ccccc3)C(=O)O)c2c1 | – | inhibition [2]: 50%
O=C(N[C@H](Cc1ccccc1)C(=O)O)C(=O)c1c[nH]c2ccc([N+](=O)[O-])cc12 | 21 µM | –
CCOC(=O)[C@@H](Cc1ccccc1)NC(=O)C(=O)c1c[nH]c2ccc(Br)cc12 | 220 µM | –
CC(NC(=O)C(=O)c1c[nH]c2ccc(Br)cc12)C(=O)O (configuration not stated) | 40 µM | –
CCOC(=O)C(C)NC(=O)C(=O)c1c[nH]c2ccccc12 (configuration not stated) | 13 µM | –
CCOC(=O)[C@@H](C)NC(=O)C(=O)c1c[nH]c2ccccc12 | 17 µM | –
C[C@H](NC(=O)C(=O)c1c[nH]c2ccc(Br)cc12)C(=O)O | 7.1 µM | –
C[C@@H](NC(=O)C(=O)c1c[nH]c2ccc(Br)cc12)C(=O)O | 80 µM | –
